{"data": "Experimental data gathered from unrelated publications", "target": "Mitogen-activated protein kinase 11 (MAPK11, Homo sapiens, UniProt Q15759)"}
{"Structure (SMILES)": "N#Cc1ccc(NC(=O)Nc2ccccc2)cc1", "assay": "cell-free assay, competition with immobilised ligand", "setting": "25 µM", "endpoint": "remaining binding", "value": "100%"}
{"Structure (SMILES)": "CC(C)S(=O)(=O)c1ccc2nccc(Nc3ccc4sc(C5CCCC5)nc4c3)c2c1", "assay": "enzyme activity, inhibitor", "setting": "1 µM", "endpoint": "activity vs control", "value": "108%"}
{"Structure (SMILES)": "C#Cc1cnc(Nc2ccnc(CO)c2)nc1Nc1ccccc1S(C)(=O)=NC#N (stereo not shown)", "assay": "cell-free assay", "setting": "1 µM", "endpoint": "remaining signal", "value": "82%"}
{"Structure (SMILES)": "CCCCC(=O)Nc1ccc(-c2ccc3ncn(CCC)c(=O)c3c2)cn1", "assay": "binding, competition with immobilised ligand", "setting": "0.5 µM", "endpoint": "remaining binding", "value": "87%"}
{"Structure (SMILES)": "CC#CC(=O)N1CCC[C@H]1c1nc(-c2ccc(C(=O)Nc3ccccn3)cc2)c2c(N)nccn12", "assay": "enzyme activity, inhibitor", "setting": "1 µM", "endpoint": "inhibition", "value": "0%"}
{"Structure (SMILES)": "CN1CCN(C(=O)c2ccc(NC(=O)Nc3ccc(N(C)c4ccnc(Nc5ccc(CS(C)(=O)=O)cc5)n4)cc3)cc2)CC1", "assay": "binding, competition with immobilised ligand", "setting": "1 µM", "endpoint": "remaining binding", "value": "100%"}
{"Structure (SMILES)": "Cc1cc(O)c(-c2ccc([C@@H](C)CN(C)C)cc2)c2c1[nH]c(=O)c1sccc12", "assay": "enzyme activity, inhibitor", "setting": "0.1 µM", "endpoint": "inhibition", "value": "5.56%"}
{"Structure (SMILES)": "Cc1ccc(NC(=O)c2ccnc(C(F)(F)F)c2)cc1-c1cc(OCCO)nc(N2CCOCC2)c1", "assay": "binding, competition with immobilised ligand", "setting": "1 µM", "endpoint": "remaining binding", "value": "34%"}
{"Structure (SMILES)": "C#Cc1cc(-c2cc(Nc3nc(N[C@@H](C)c4ccc(F)cn4)ncc3Cl)n[nH]2)ccc1C=O", "assay": "enzyme activity, inhibitor", "setting": "0.2 µM", "endpoint": "inhibition", "value": "21.9%"}
{"Structure (SMILES)": "C=CC(=O)N1CCC[C@@H](n2nc(-c3ccc(Oc4ccccc4)cc3)c3c(N)ncnc32)C1", "assay": "enzyme activity, inhibitor", "setting": "1 µM", "endpoint": "inhibition", "value": "2%"}
